DENV2 CPE – protects cells from dengue virus 2 cytopathic effect; DENV2-infected cells, cytopathic effect rescue, plate reader; CPE inhibition, % at 9.99 µM; 1.7% of 350,000 active; AID 651640; in the data active = CPE inhibition above about 20%, passing the limit was not always enough; inconclusive = no clear call, values can overlap the other calls; tested in BHK-21 cells;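 note: 0% = median of neutral control wells and 100% = median of positive control wells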
ERp5 block – blocks human ERp5 reductase activity on insulin; AID 651711; inhibition, % at 9.99 µM; ERp5 insulin aggregation, absorbance 650 nm, 90 min; Q15084; 0.05% of 350,000 active;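 active = mean replicate inhibition above about 25%, with every replicate also reaching it, limit read from the data, passing the limit was not always enough; inconclusive = only one of those two criteria met; inactive = neither criterion met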
Cneo AK release – Cryptococcus neoformans lysis via adenylate kinase release; C. neoformans lysis, adenylate kinase release luminescence, 4 h; normalised: neutral wells 0, clomiphene wells 100; lysis activity, % at 15 µM; 0.2% of 360,000 active;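 active = mean lysis activity across replicates of at least 80%, whatever share of replicates individually reach that level; inactive = mean lysis activity below 80%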
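Assay system: C. neoformans cells. Amount: yeast cell density of 5 × 10^6 cells/mL. Technique: AK luminescence. Buffer or medium: YPD. Times: static 4 h at 37 °C with compound, 1 h detection. Dosing: single-point compound dose. Read-out: lysis from increased AK signal.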
C2C12 statin – protects C2C12 myotubes from simvastatin toxicity | rescue of ATP level, % at 7.49 µM | AID 602340 | 0.78% of 330,000 active | ATP luminescence, 48 h; scaled: DMSO 0, geranylgeraniol control 100;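 active = mean ATP rescue above about 67%, or every replicate alone reaching that limit, limit read from the data, passing the limit was not always enough; inconclusive = no clear call, values can overlap the other calls; inactive = mean under the limit and some replicate under it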;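 note: myotubes were challenged with 10 µM simvastatin during compound exposure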
PDI turbidity – blocks human protein disulfide isomerase activity | 0.052% of 350,000 active | inhibition, % at 10 µM | PDI insulin aggregation turbidity, A650, 90 min | P07237;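 active = mean inhibition across replicates of 30% or more, whatever share of single replicates reach that level; inconclusive = mean inhibition below 30% while every single replicate reaches 30%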
Target sequence (P07237 whole entry, looked up): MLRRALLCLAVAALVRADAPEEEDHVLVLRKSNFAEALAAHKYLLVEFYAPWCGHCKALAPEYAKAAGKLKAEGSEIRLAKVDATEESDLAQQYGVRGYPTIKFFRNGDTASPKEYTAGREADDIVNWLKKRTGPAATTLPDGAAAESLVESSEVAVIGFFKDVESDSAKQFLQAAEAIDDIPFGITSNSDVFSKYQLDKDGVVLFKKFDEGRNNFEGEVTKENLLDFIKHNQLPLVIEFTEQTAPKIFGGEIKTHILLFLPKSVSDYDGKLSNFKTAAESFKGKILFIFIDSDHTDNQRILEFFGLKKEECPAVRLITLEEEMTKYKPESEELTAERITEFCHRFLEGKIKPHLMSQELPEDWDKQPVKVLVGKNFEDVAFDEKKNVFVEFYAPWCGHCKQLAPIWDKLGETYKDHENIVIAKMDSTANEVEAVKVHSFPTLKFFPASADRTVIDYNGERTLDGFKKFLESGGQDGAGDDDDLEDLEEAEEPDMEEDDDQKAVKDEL
CFTR F508del cor – correctors of CFTR F508del function in bronchial epithelial cells. CFBE cells, YFP halide quenching; stimulated with forskolin plus potentiator P3; % fluorescence drop versus neutral controls. activity (quench increase), % at 7.58 µM. 0.36% of 350,000 active;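 active = mean added fluorescence quench of at least 8% versus neutral control, with both replicates also reaching 8%; inconclusive = only one of the mean or replicate conditions met; inactive = mean below 8% and not both replicates reaching 8%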;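 note: cells transiently co-express mutant CFTR-F508del with the halide-sensitive YFP; corrector assay measuring rescue of mutant channel to the surface after 24 h compound exposure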
Starred values were filed as active, the others as inactive. Most compounds without a hit are left out; they make up all but 2.3% or so of the library.

What do the screens show for `Cc1ccc(NC(=O)C2(c3cccs3)CCOCC2)cc1C`?
DENV2 CPE: 26*; ERp5 block: 8; Cneo AK release: 1; PDI turbidity: 0; CFTR F508del cor: 1

How did CCNC(=O)C[C@H]1CC[C@H]2[C@@H](COC[C@H](O)CN2Cc2ccc(Cl)c(Cl)c2)O1 do in these assays?
DENV2 CPE: 109*; ERp5 block: 1; Cneo AK release: -5; C2C12 statin: 25; CFTR F508del cor: 3

How did O=C(O)c1ccccc1C(=O)N1CCN(c2cccc(Cl)c2)CC1 do in these assays?
Cneo AK release: 1; C2C12 statin: 84*; PDI turbidity: -19

What do the screens show for `CCOc1cc(C(=O)N(C)Cc2cc3ccccc3[nH]c2=O)cc(OCC)c1OCC`?
Cneo AK release: 9; C2C12 statin: 98*; PDI turbidity: -7

Results for CSc1ccccc1NC(=O)COC(=O)CCC(=O)c1ccc(F)cc1 ?
DENV2 CPE: 7; ERp5 block: 1; C2C12 statin: 4; PDI turbidity: -5; CFTR F508del cor: 8.1*

Results for O=C(c1ccccc1)N1[C@H](CO)[C@@H](c2ccccc2)C12CN(Cc1nccs1)C2 ?
DENV2 CPE: 27*; ERp5 block: -1; CFTR F508del cor: 0

What do the screens show for `Cc1c(Cl)cccc1NC(=S)N1CCCCCC1`?
DENV2 CPE: 5; ERp5 block: 4; Cneo AK release: 2; PDI turbidity: -4; CFTR F508del cor: 2

How did CC(C)(C)C(=O)Nc1ccc(C(=O)NCc2cccnc2)cc1 do in these assays?
Cneo AK release: -1; C2C12 statin: 114*; PDI turbidity: 1

What do the screens show for `c1ccc(COCCCn2cc(-c3ccccc3)nn2)cc1`?
DENV2 CPE: 46*; ERp5 block: 5; Cneo AK release: 1; C2C12 statin: -12; PDI turbidity: 0; CFTR F508del cor: -2

How did C[C@@H]1CN([C@H](C)CO)C(=O)c2cc(N(C)C)ccc2O[C@H]1CN(C)Cc1ccc(C(=O)Nc2ccccc2N)cc1 do in these assays?
DENV2 CPE: 3; ERp5 block: 7; Cneo AK release: -2; C2C12 statin: 33; CFTR F508del cor: 2

What do the screens show for `COc1ccc(S(=O)(=O)Nc2cccc3c2O[C@H](CN(C)S(=O)(=O)c2ccc(Cl)cc2)[C@H](C)CN([C@@H](C)CO)C3=O)cc1`?
DENV2 CPE: -7; ERp5 block: -8; Cneo AK release: -3; C2C12 statin: 91*; CFTR F508del cor: 1

Results for CCN(c1ccccc1)c1cc(C)nc2nc(C)nn12 ?
DENV2 CPE: -2; ERp5 block: 2; Cneo AK release: 0; C2C12 statin: -1; CFTR F508del cor: 1

Results for CN(C)S(=O)(=O)c1ccc(C(=O)NCCOc2ccc(F)cc2)cc1 ?
DENV2 CPE: -6; ERp5 block: -6; Cneo AK release: -2; C2C12 statin: 146*; PDI turbidity: -4; CFTR F508del cor: -3

What do the screens show for `C[C@@H]1CC[C@]2(C(=O)O[C@@H]3O[C@H](CO)[C@@H](O)[C@H](O)[C@H]3O)CC[C@]3(C)C(=CCC4[C@@]5(C)C[C@@H](O)[C@H](O)[C@@](C)(C(=O)O[C@@H]6[C@H](O)C[C@@]7(C)C(CC[C@]8(C)C7CC=C7[C@H]9[C@](C(=O)O[C@@H]%10O[C@H](CO)[C@@H](O)[C@H](O)[C@H]%10O)(CC[C@@H](C)[C@@]9(C)O)CC[C@]78C)[C@@]6(CO)C(=O)O)C5CC[C@]43C)[C@@H]2[C@]1(C)O` (stereo not given in full)?
DENV2 CPE: -23; ERp5 block: -7; Cneo AK release: -4; C2C12 statin: -1; PDI turbidity: 14; CFTR F508del cor: -3

Results for CN(C(=O)Nc1ccc(F)cc1)[C@H]1C[C@H]2c3[nH]c4ccccc4c3CCN2C(=O)[C@H]1CO ?
DENV2 CPE: 44*; ERp5 block: -5; Cneo AK release: 0; C2C12 statin: 9; PDI turbidity: 4; CFTR F508del cor: 0

How did CO[C@H]1CN(C)C(=O)c2ccc(NC(=O)C3CCOCC3)cc2OC[C@H](C)N(Cc2nccs2)C[C@@H]1C do in these assays?
DENV2 CPE: -1; ERp5 block: 11; CFTR F508del cor: -2

What do the screens show for `CCc1ccccc1NC(=S)N(Cc1cccnc1)Cc1ccco1`?
DENV2 CPE: 4; ERp5 block: 7; PDI turbidity: 4; CFTR F508del cor: 2

How did C[C@H]1CN([C@@H](C)CO)S(=O)(=O)c2ccc(C#CC3CC3)cc2O[C@@H]1CN(C)C(=O)C1CCCCC1 do in these assays?
C2C12 statin: -40; CFTR F508del cor: -5

Compound activity from PubChem.
